Measurements: ChEMBL document CHEMBL5244270, “Selective Inhibitors of G2019S-LRRK2 Kinase Activity” (J Med Chem, 2020)

Key:
[1] = target: T1, Leucine-rich repeat serine/threonine-protein kinase 2 (Homo sapiens, UniProt Q5S007, G2019S); experiment: Inhibition of N-terminal GST-fused human LRRK2 G2019S mutant using fluorescein-labeled LRRKtide as substrate preincubated for 15 mins followed by substrate addition and measured after 1 hr by TR-FRET assay
Method in brief: (§1)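 Purified truncated LRRK2, WT or G2019S, at 2 nM nominal was preincubated with inhibitor for 15 min. LRRKtide (0.4 μM) and ATP (25 μM) were then added for 1 h. The reaction was stopped with 10 mM EDTA plus 2 nM Tb-anti-pLRRKtide antibody, and TR-FRET was read. IC50 is the geometric mean of at least two independent experiments.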

[2] = target: T2, Leucine-rich repeat serine/threonine-protein kinase 2 (Homo sapiens, UniProt Q5S007); experiment: Inhibition of N-terminal GST-fused human wild type LRRK2 using fluorescein-labeled LRRKtide as substrate preincubated for 15 mins followed by substrate addition and measured after 1 hr by TR-FRET assay; method in brief: as §1
Homo sapiens [3] = organism: Homo sapiens; experiment: Selectivity ratio of IC50 for inhibition of N-terminal GST-fused human wild type LRRK2 to IC50 for inhibition of N-terminal GST-fused human […] mutant; method in brief: as §1
Homo sapiens [4] = organism: Homo sapiens; experiment: Selectivity ratio of IC50 for inhibition of human wild type LRRK2 expressed in HEK293 cells to IC50 for inhibition of human LRRK2 G2019S mutant expressed in HEK293; type: cell-based
Method in brief: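 HEK293 cells stably expressing WT or G2019S LRRK2 (100 000/well, EMEM with 1% FBS) were dosed about 24 h after plating, for 2 h. They were lysed in 1% SDS Tris buffer with protease and phosphatase inhibitors, and lysates were heated at 65 °C for 10 min. pThr73-Rab10, total Rab10, pS935 and total LRRK2 were quantified by immunoblot. IC50 is the geometric mean of at least two independent experiments.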

[5] = target: T2, Leucine-rich repeat serine/threonine-protein kinase 2; experiment: Inhibition of human wild type LRRK2 expressed in HEK293 cells assessed as reduction in pSer935 phosphorylation incubated for 2 hrs by HTRF analysis; type: cell-based
Method in brief: (§2)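 Stably transfected HEK293 cells expressing human WT or G2019S LRRK2 were seeded at 5K/well in DMEM with 1% serum on poly-D-lysine plates. Inhibitor in DMSO was added for 2 h at 37 °C. pS935 was detected by an HTRF kit. IC50 is the geometric mean of at least two independent experiments.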

[6] = target: T1, Leucine-rich repeat serine/threonine-protein kinase 2; experiment: Inhibition of human LRRK2 G2019S mutant expressed in HEK293 cells assessed as reduction in pS1292 phosphorylation incubated for 2 hrs by MSD analysis; type: cell-based
Method in brief: (§3)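 HEK293 cells stably expressing WT or G2019S LRRK2 (30−50K/well, DMEM with 1% serum) were treated for 2 h at 37 °C and lysed with phosphatase inhibitors. LRRK2 was captured on anti-LRRK2-coated MSD plates overnight at 4 °C. Detection used rabbit anti-pS1292 (1:400) and Sulfo-Tag anti-rabbit, with an electrochemiluminescence read-out. IC50 is the geometric mean of at least two independent experiments.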

[7] = target: T1, Leucine-rich repeat serine/threonine-protein kinase 2; experiment: Inhibition of human LRRK2 G2019S mutant expressed in HEK293 cells assessed as reduction in pSer935 phosphorylation incubated for 2 hrs by HTRF analysis; type: cell-based; method in brief: as §2
Homo sapiens [8] = organism: Homo sapiens; experiment: Selectivity ratio of IC50 for inhibition of human wild type LRRK2 expressed in HEK293 cells assessed as reduction in pS1292 phosphorylation to IC50 for inhibition of human LRRK2 G2019S mutant expressed in HEK293 cells assessed as reduction in pS1292 phosphorylation; type: cell-based; method in brief: as §3
[9] = target: T2, Leucine-rich repeat serine/threonine-protein kinase 2; experiment: Inhibition of human wild type LRRK2 expressed in HEK293 cells assessed as reduction in pS1292 phosphorylation incubated for 2 hrs by MSD analysis; type: cell-based; method in brief: as §3

T2 sequence (Q5S007 whole entry, the tested form may be a part): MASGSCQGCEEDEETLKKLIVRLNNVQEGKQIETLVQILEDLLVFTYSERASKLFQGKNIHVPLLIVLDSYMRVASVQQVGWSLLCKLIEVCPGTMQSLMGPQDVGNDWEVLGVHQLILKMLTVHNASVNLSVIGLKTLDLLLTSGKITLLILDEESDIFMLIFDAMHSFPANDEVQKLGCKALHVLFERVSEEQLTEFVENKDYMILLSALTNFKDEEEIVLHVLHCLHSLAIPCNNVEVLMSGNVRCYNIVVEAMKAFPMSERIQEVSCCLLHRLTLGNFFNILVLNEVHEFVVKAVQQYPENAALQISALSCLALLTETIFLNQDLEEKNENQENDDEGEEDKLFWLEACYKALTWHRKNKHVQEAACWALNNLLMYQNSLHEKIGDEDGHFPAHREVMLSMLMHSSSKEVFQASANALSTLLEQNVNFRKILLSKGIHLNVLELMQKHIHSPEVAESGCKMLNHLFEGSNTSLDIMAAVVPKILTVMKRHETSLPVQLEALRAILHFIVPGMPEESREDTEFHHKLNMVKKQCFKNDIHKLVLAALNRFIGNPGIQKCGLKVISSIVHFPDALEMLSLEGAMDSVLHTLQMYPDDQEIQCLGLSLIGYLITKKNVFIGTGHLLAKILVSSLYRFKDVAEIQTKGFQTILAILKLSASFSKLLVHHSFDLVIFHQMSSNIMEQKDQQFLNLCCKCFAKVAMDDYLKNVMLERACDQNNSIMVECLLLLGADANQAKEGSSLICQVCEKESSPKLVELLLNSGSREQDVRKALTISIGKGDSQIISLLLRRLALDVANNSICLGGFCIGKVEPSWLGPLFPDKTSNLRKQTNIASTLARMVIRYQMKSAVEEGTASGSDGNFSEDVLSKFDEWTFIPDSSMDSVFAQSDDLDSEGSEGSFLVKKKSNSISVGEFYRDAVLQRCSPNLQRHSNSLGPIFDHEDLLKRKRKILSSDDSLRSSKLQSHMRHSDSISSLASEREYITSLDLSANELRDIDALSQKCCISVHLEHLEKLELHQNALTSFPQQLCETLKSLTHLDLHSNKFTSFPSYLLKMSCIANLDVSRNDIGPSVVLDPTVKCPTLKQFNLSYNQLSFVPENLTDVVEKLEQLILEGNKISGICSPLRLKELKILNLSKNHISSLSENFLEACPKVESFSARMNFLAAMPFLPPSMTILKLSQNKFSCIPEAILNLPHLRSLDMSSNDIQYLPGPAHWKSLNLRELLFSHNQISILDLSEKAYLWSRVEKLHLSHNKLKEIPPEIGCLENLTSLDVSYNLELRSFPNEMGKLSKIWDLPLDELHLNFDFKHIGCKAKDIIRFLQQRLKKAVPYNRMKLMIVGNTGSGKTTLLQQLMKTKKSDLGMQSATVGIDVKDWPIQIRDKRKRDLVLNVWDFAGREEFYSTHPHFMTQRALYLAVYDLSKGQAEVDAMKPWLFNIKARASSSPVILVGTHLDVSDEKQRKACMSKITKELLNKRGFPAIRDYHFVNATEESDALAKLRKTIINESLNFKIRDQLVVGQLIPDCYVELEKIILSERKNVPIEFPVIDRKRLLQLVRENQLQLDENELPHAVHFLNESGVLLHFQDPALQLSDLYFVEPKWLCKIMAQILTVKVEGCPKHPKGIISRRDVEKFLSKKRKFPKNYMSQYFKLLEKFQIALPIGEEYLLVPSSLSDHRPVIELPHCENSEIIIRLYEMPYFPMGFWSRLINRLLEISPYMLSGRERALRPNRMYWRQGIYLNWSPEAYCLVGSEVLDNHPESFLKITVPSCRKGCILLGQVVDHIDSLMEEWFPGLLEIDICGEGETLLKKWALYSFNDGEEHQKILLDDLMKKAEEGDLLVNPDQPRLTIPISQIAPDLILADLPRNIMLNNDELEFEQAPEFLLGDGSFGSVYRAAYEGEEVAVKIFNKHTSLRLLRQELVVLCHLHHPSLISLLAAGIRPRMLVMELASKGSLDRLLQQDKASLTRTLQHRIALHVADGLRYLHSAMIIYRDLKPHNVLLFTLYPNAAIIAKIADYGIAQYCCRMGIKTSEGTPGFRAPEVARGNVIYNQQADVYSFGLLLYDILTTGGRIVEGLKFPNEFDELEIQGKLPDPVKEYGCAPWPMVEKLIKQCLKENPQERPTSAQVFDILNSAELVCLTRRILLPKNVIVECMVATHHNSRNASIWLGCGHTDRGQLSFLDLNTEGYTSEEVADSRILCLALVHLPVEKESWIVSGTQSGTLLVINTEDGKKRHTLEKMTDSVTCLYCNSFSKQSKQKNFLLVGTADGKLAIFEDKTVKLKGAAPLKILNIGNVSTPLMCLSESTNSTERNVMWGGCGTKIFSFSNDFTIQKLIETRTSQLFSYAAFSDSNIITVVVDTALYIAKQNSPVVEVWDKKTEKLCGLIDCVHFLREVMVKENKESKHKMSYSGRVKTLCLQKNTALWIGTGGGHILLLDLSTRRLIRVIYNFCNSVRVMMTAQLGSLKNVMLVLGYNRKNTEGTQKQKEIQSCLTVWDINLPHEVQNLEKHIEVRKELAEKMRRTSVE
T1 sequence (Q5S007 whole entry G2019S, the tested form may be a part): as the sequence (Q5S007 whole entry, the tested form may be a part) above, with G2019S counted along it

Row | IC50 [1] | IC50 [2] | Ratio IC50 (Homo sapiens [3]) | IC50 [5] | IC50 [6] | IC50 [7] | IC50 [9] | SMILES | Ratio IC50 (Homo sapiens [4]) | Ratio IC50 (Homo sapiens [8])
1 | 2.4 nM | 96 nM | 40 |  |  |  |  | CC1=C(C(=O)Nc2ccc3[nH]nc(Br)c3c2)Cn2nnnc2N1C |  | 
2 | < 0.2 nM | < 0.2 nM |  | 1140 nM | 12.1 nM | 14.7 nM | 272 nM | CC1=C(C(=O)Nc2ccc3[nH]nc(-c4ccncc4)c3c2)[C@@H](C)n2nnnc2N1C | 78 | 22
3 | < 0.2 nM | 1 nM | > 5 |  |  |  |  | CC1=C(C(=O)Nc2ccc3[nH]nc(-c4ccnc(N5CCOCC5)c4)c3c2)[C@H](C)n2nnnc2N1C |  | 
4 | < 0.2 nM | 0.53 nM | > 2.6 | 3300 nM | 21 nM | 21 nM | 242 nM | CC1=C(C(=O)Nc2ccc3[nH]nc(-c4nc5ccccc5[nH]4)c3c2)Cn2nnnc2N1C | 157 | 12
5 | 0.44 nM | 9 nM | 20 |  |  |  |  | CC1=C(C(=O)Nc2ccc3[nH]nc(-c4ccncc4)c3c2)Cn2nnnc2N1C |  | 
6 | 3 nM | 108 nM | 35 |  |  |  |  | CC1=C(C(=O)Nc2ccc3[nH]nc(NC(=O)c4ccccc4)c3c2)Cn2nnnc2N1C |  | 
7 | 32 nM | 1700 nM | 53 |  |  |  |  | CC1=C(C(=O)Nc2ccc3c(c2)CNC3=O)[C@@H](C)n2nnnc2N1C |  | 
8 | 1350 nM | > 10000 nM | > 7.4 |  |  |  |  | CC1=C(C(=O)Nc2ccn3cnc(C)c3c2)Cn2nnnc2N1C |  | 
9 | 12 nM | 581 nM | 48 |  |  |  |  | CC1=C(C(=O)Nc2ccc3c(N)nccc3c2)[C@@H](C)n2nnnc2N1C |  | 
10 | 51 nM | 1220 nM | 24 |  |  |  |  | CC1=C(C(=O)Nc2ccc3[nH]nc(C)c3c2)[C@H](C)n2nnnc2N1C |  | 
11 | 513 nM | 2540 nM | 5 |  |  |  |  | CC(=O)N1C(C)=C(C(=O)Nc2ccc3[nH]ncc3c2)Cn2nnnc21 |  | 
12 | > 10000 nM | > 10000 nM |  |  |  |  |  | CC1=C(C(=O)Nc2ccc3[nH]cc(C)c3c2)Cn2nnnc2N1C |  | 
13 | 58 nM | 865 nM | 15 |  |  |  |  | CCN1C(C)=C(C(=O)Nc2ccc3[nH]ncc3c2)Cn2nnnc21 |  | 
14 | > 10000 nM | > 10000 nM |  |  |  |  |  | CC1=C(C(=O)Nc2ccc3c(c2)[nH]c(=O)n3C)[C@@H](C)n2nnnc2N1C |  | 
15 | 15.3 nM |  | 15 |  |  |  |  | CC1=C(C(=S)Nc2ccc3[nH]ncc3c2)Cn2nnnc2N1C |  | 
16 | 55 nM | 2840 nM | 52 |  |  |  |  | CC1=C(C(=O)Nc2ccc3c(c2)C(=O)NC3=O)[C@@H](C)n2nnnc2N1C |  | 
17 | 240 nM | > 8600 nM | > 36 |  |  |  |  | CC1=C(C(=O)Nc2ccc3[nH]c(=O)[nH]c3c2)Cn2nnnc2N1C |  | 
18 | 32 nM | 509 nM | 16 |  |  |  |  | CC1=C(C(=O)Nc2ccc3[nH]ncc3c2)Cn2nnnc2N1C |  | 
19 | 12 nM | 1300 nM | 108 |  |  |  |  | CC1=C(C(=O)Nc2ccc3[nH]ncc3c2)C(C)(C)n2nnnc2N1C |  | 
20 | 6370 nM | > 10000 nM | > 1.6 |  |  |  |  | CC1=C(C(=O)Nc2ccc3c(c2)CC(=O)N3)Cn2nnnc2N1C |  | 

Row | IC50 [1] | IC50 [2] | Ratio IC50 (Homo sapiens [3]) | IC50 [5] | IC50 [6] | IC50 [7] | IC50 [9] | SMILES | Ratio IC50 (Homo sapiens [4]) | Ratio IC50 (Homo sapiens [8])
21 | 0.8 nM | 152 nM | 190 |  |  |  |  | CC1=C(C(=O)Nc2ccc3[nH]nc(C)c3c2)C(C)(C)n2nnnc2N1C |  | 
22 | < 0.2 nM | < 0.2 nM |  | 65 nM | 1.2 nM | 2.4 nM | 20.9 nM | CC1=C(C(=O)Nc2ccc3[nH]nc(-c4ccnc(N5CCOCC5)c4)c3c2)[C@@H](C)n2nnnc2N1C | 27 | 18
23 | 94 nM | 302 nM | 3.2 |  |  |  |  | CC1=C(C(=O)Nc2ccc3[nH]ncc3c2)[C@H](C)n2nnnc2N1C |  | 
24 | < 0.2 nM | 0.7 nM | > 3.5 |  |  |  |  | CC1=C(C(=O)Nc2ccc3[nH]nc(-c4ccc(S(N)(=O)=O)cc4)c3c2)Cn2nnnc2N1C |  | 
25 | 2.6 nM | 5.7 nM | 2.2 |  |  |  |  | CC1=C(C(=O)Nc2ccc3[nH]ncc3c2)Cn2nnnc2N1c1ccccc1 |  | 
26 | 10 nM | 121 nM | 12 |  |  |  |  | CC1=C(C(=O)Nc2ccc3[nH]nc(C)c3c2)Cn2nnnc2N1C |  | 
27 | 3120 nM | > 10000 nM | > 3.2 |  |  |  |  | CC1=C(C(=O)Nc2ccc3cnc(C)n3c2)Cn2nnnc2N1C |  | 
28 | > 10000 nM | > 10000 nM |  |  |  |  |  | CC1=C(C(=O)Nc2ccc3[nH]cnc3c2)Cn2nnnc2N1C |  | 
29 | 6 nM | 125 nM | 21 |  |  |  |  | CC1=C(C(=O)Nc2ccc3[nH]nc(C(N)=O)c3c2)Cn2nnnc2N1C |  | 
30 | 1190 nM | > 10000 nM | > 8.4 |  |  |  |  | CCCC(=O)Nc1n[nH]c2ccc(NC(=O)C3=C(C)N(C)c4nnnn4C3)cc12 |  | 
31 | 0.4 nM | 0.88 nM | 2.2 |  |  |  |  | CC1=C(C(=O)Nc2ccc3[nH]nc(-c4cc(N5CCOCC5)ncn4)c3c2)Cn2nnnc2N1C |  | 
32 | 58 nM | 2870 nM | 49.7 |  |  |  |  | CC1=C(C(=O)Nc2ccc3[nH]c(=O)n(C)c3c2)[C@@H](C)n2nnnc2N1C |  | 
33 | > 10000 nM |  |  |  |  |  |  | CC1=C(C(=O)N(C)c2ccc3[nH]ncc3c2)Cn2nnnc2N1C |  | 
34 | 1.64 nM | 71 nM | 43 | > 10000 nM | 104 nM | 189 nM | 2180 nM | CC1=C(C(=O)Nc2ccc3[nH]ncc3c2)[C@@H](C)n2nnnc2N1C | > 53 | 21
35 | < 0.2 nM | < 0.2 nM |  | 377 nM | 9.2 nM | 8.3 nM | 74.4 nM | CC1=C(C(=O)Nc2ccc3[nH]nc(-c4ccnc(N5CCOCC5)c4)c3c2)Cn2nnnc2N1C | 45 | 8
36 | > 10000 nM | > 10000 nM |  |  |  |  |  | CN1C=C(C(=O)Nc2ccc3[nH]ncc3c2)Cn2nnnc21 |  | 
37 | 244 nM | 534 nM | 2.2 |  |  |  |  | CCC1=C(C(=O)Nc2ccc3[nH]ncc3c2)Cn2nnnc2N1C |  | 
38 | 4650 nM | 6130 nM | 1.3 |  |  |  |  | CC1=C(C(=O)Nc2ccc3[nH]ncc3c2)Cn2nnnc2N1CCN1CCOCC1 |  | 
39 | 53 nM | 888 nM | 17 |  |  |  |  | CC1=C(C(=O)Nc2ccc3[nH]ncc3c2)Cn2nnnc2N1C(=O)N(C)C |  | 
